# Source: PubChem (Broad Institute)
# Shown is part of a subset that was picked to be rich in hits.
# IDH1 R132H inh = IDH1 R132H (human) inhibition; AID 624101; inhibition, % at 10 µM; actives 0.18% (n = 70,000); IDH1 R132H reductase, diaphorase/resazurin fluorescence, 60 min; O75874; in the data active means inhibition above about 34%; inconclusive means no clear call, values can overlap the other calls; inactive means below about 11%;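 further: 0% = DMSO and 100% = no enzyme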
# GASC1 inh = blocks human GASC-1 (KDM4C) demethylase activity; Q9H3R0; GST-KDM4C 2-372, H3K9me3 peptide, LANCE TR-FRET; inhibition, % at 12.5 µM; actives 0.15% (n = 96,000); AID 720574;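 active means mean replicate inhibition above about 25%, with at least 55% of replicates also reaching it, limit read from the data, passing the limit was not always enough; inconclusive means only one of those two conditions met; inactive means neither condition met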
# Target sequence (Q9H3R0 2-372 limits assumed): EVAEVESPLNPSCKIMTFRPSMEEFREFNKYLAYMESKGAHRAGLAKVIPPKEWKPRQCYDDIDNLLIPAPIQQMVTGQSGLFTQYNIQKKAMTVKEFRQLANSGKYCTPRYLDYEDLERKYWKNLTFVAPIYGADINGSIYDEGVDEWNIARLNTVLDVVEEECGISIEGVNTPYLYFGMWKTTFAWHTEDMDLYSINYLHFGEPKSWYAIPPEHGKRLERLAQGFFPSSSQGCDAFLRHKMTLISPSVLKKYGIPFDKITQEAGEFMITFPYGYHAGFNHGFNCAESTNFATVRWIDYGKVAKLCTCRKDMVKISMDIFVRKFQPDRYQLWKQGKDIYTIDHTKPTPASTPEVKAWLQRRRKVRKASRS
#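 Compound: one test concentration per compound; Material: GST-GASC-1 enzyme fragment 2-372; Amount: GASC-1 enzyme at 10 nM final in reaction; Also added: H3K9me3 peptide substrate, Fe(II), 2-oxoglutarate; Technique: LANCE TR-FRET; Times: 30 min demethylation and 1 h detection at room temperature.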
# T cruzi growth-1 = blocks T. cruzi growth in NIH3T3 culture; inhibition, % at 8.34 µM; T. cruzi beta-gal in NIH3T3, GalScreen luminescence, 90 h; AID 624255; actives 5.9% (n = 77,000);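 active means mean inhibition above about 93%, with at least 55% of replicates each passing it, limit read from the data, passing the limit was not always enough; inconclusive means only one of those two conditions holds; inactive means neither condition holds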
# T cruzi growth-2 = blocks T. cruzi growth in NIH3T3 host cells; shares compounds with T cruzi growth-1; T. cruzi beta-gal in NIH3T3, GalScreen luminescence, 90 h; inhibition, % at 8.35 µM; actives 72% (n = 5,600); AID 651739;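 active means mean replicate inhibition above about 95% and at least 55% of replicates individually reaching it, limit read from the data; inconclusive means only one of the two criteria is met; inactive means neither criterion is met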
# T cruzi growth-3 = Trypanosoma cruzi proliferation inhibition; shares compounds with T cruzi growth-1; inhibition, % at 2.09 µM; actives 21% (n = 5,600); T. cruzi beta-gal in NIH3T3, GalScreen luminescence, 90 h; AID 651740;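 active means mean inhibition above about 95%, with at least 55% of replicates also reaching it, limit read from the data; inconclusive means meets just one of the two conditions; inactive means meets neither condition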;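 further: plate controls were neutral control median for no effect and positive control median for full effect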
# 3T3 cytotox = NIH/3T3 (mouse) viability loss | NIH/3T3 viability, CellTiter-Glo ATP luminescence, 90 h | actives 14% (n = 5,600) | AID 651742 | cytotoxicity (signal decrease), % at 8.35 µM | shares compounds with T cruzi growth-1;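 active means mean signal decrease across replicates above about 35% based on untreated-well scatter, with enough replicates individually passing, limit read from the data; inconclusive means no rule stated though some were filed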;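 further: 0% = median of neutral control wells and 100% = median of positive control wells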
# 3T3 cytotox 2 = NIH/3T3 (mouse) viability loss; shares compounds with T cruzi growth-1; NIH/3T3 viability, CellTiter-Glo ATP luminescence, 90 h; inhibition, % at 24.9 µM; actives 56% (n = 5,600);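 active means mean loss of cell viability signal at or above a set limit, and enough replicates individually reaching it; inconclusive means meets only the mean limit or only the replicate share; inactive means meets neither condition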;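 further: 0% = median of neutral control wells and 100% = median of positive control wells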
# * marks the source's active call; other numbers are inactive results; ? = inconclusive; · = no result given.
SMILES,IDH1 R132H inh,GASC1 inh,T cruzi growth-1,T cruzi growth-2,T cruzi growth-3,3T3 cytotox,3T3 cytotox 2
O=C(c1ccc(F)cc1)N1CCCCN2[C@H](CO)[C@H](c3ccc(-c4ccc(F)cc4)cc3)[C@@H]2C1,·,·,104.7*,108.1*,51.5,16.8,72.7*
C[C@@H](NC(=O)C[C@@H]1C[C@@H]2c3cc(NC(=O)C4CCC4)ccc3O[C@@H]2[C@@H](CO)O1)c1ccccc1,0.2,-2.8,4.7,·,·,·,·
C[C@@H]1CN([C@H](C)CO)S(=O)(=O)c2ccc(C#Cc3ccc(F)cc3)cc2O[C@H]1CN(C)C,-2.8,-0.2,-36.5,·,·,·,·
C[C@@H]1CN([C@@H](C)CO)C(=O)Cc2cc(NS(C)(=O)=O)ccc2O[C@H]1CN(C)Cc1ccccc1,-1.6,-1.1,15.7,·,·,·,·
C[C@@H]1CN([C@@H](C)CO)C(=O)c2cc(NS(=O)(=O)c3ccc(F)cc3)ccc2O[C@@H](C)CCCCO[C@H]1CN(C)Cc1ccc2c(c1)OCO2,0.9,-0.5,71.5,·,·,·,·
C[C@@H]1CN([C@@H](C)CO)C(=O)c2cc(NC(=O)Cc3cn(C)c4ccccc34)ccc2O[C@H]1CN(C)Cc1ccc(Cl)c(Cl)c1,·,-2.4,?,104.7*,54.2,12.8,5.7
CN1C(=O)c2cc(NC(=O)c3ccc(Cl)cc3)ccc2OC[C@H]2O[C@H](CC(=O)NCc3cccc(F)c3)CC[C@@H]21,·,2.2,42.8,·,·,·,·
CC1C=NC(S(=O)(=O)N2CC[C@@H]3[C@H]2c2cc(-c4ccccc4)ccc2N(C)[C@H]3CO)=N1 (some centres undefined),·,1.2,?,100.6*,83.6,-1.5,-10.8
O=C(C[C@@H]1CC[C@H]2[C@@H](COC[C@@H](O)CN2C(=O)c2ccccc2)O1)NCc1cccc(F)c1,·,0.1,-27.7,·,·,·,·
COCC#Cc1ccc2c(c1)O[C@@H](CN(C)Cc1ccncc1)[C@@H](C)CN([C@@H](C)CO)S2(=O)=O,1.8,-0.3,?,96.8*,70.8,19.8,17.9
O=C(Nc1ccc(Cl)c(Cl)c1)N[C@@H]1CC[C@@H](CCn2cc(C3CCCCC3)nn2)O[C@H]1CO,-0.5,-3.4,48.4,·,·,·,·
C[C@H]1CN([C@@H](C)CO)C(=O)c2cc(C#CC(C)(C)O)cnc2O[C@H]1CN(C)C(=O)C1CCOCC1,0.0,-1.1,-12.7,·,·,·,·
C[C@@H]1CN([C@H](C)CO)S(=O)(=O)c2ccc(-c3cccnc3)cc2O[C@@H]1CN(C)Cc1cccnc1,·,-1.0,42.1,·,·,·,·
CC(C)NC(=O)N(C)C[C@@H]1Oc2cc(C#Cc3cccc(F)c3)ccc2S(=O)(=O)N([C@@H](C)CO)C[C@@H]1C,-4.9,-0.7,91.7,·,·,·,·
CCC(=O)NC[C@H]1[C@@H](c2ccc(C3=CCCC3)cc2)[C@H](CO)N1C(C)=O,·,2.4,101.2*,34.7,74.7,9.4,25.6
C[C@@H]1CN([C@@H](C)CO)S(=O)(=O)c2ccc(C#CC(C)(C)O)cc2O[C@H]1CN(C)Cc1ccc(-c2ccccc2)cc1,·,1.1,118.2*,91.3,113.2*,116.4*,107.0*
N#C[C@H]1[C@@H](c2ccc(C#CC3CCCC3)cc2)[C@H](CO)N1C(=O)Cc1ccccn1,·,1.9,·,·,·,·,·
CC(C)NC(=O)N[C@@H]1C=C[C@@H](CC(=O)NC2Cc3ccccc3C2)O[C@@H]1CO,-0.1,-0.3,-86.6,·,·,·,·
N#C[C@@H]1[C@H](c2ccc(-c3cccnc3)cc2)[C@H](CO)N1C(=O)Nc1ccc(F)cc1,·,-1.1,35.4,·,·,·,·
CCOc1ccc(Br)cc1CNCc1cccnc1,0.8,·,·,·,·,·,·
C[C@@H]1CCCCO[C@H](CN(C)C(=O)Nc2ccc(F)cc2)[C@@H](C)CN([C@H](C)CO)C(=O)c2cc(NC(=O)NC3CCCCC3)ccc2O1,·,2.2,-7.7,·,·,·,·
C[C@@H]1CN([C@@H](C)CO)S(=O)(=O)c2ccc(C3=CCCC3)cc2O[C@@H]1CN(C)S(=O)(=O)c1ccc(F)cc1,0.0,0.7,119.5*,106.2*,75.2,29.0,30.5*
CCC(=O)N1[C@@H](CO)[C@@H](c2ccccc2)[C@@H]1CNC(=O)CN1CCOCC1,·,-0.6,-10.6,·,·,·,·
COc1cccc(S(=O)(=O)N2CCCCN3[C@H](CO)[C@@H](c4ccc(C#CC(C)C)cc4)[C@H]3C2)c1,·,0.0,82.4,·,·,·,·
CC(C)C#Cc1ccc([C@H]2[C@H](C#N)N(C(=O)c3ccccn3)[C@H]2CO)cc1,·,4.3,81.0,·,·,·,·
SMILES,IDH1 R132H inh,GASC1 inh,T cruzi growth-1,T cruzi growth-2,T cruzi growth-3,3T3 cytotox,3T3 cytotox 2
C[C@@H]1CCCCO[C@H](CN(C)C(=O)Nc2ccc(C(F)(F)F)cc2)[C@H](C)CN([C@@H](C)CO)C(=O)c2cc(NC(=O)c3ccccc3)ccc2O1,-1.2,1.6,85.9,·,·,·,·
C[C@@H]1CN([C@@H](C)CO)C(=O)c2cccc(NC(=O)Nc3ccc(C(F)(F)F)cc3)c2O[C@H]1CN(C)S(=O)(=O)c1cccs1,3.3,-1.0,99.3*,101.3*,70.8,32.9,38.7*
CCC(=O)N1CC[C@@H]2[C@H](CO)Nc3ccc(-c4ccc(C(=O)N(C)C)cc4)cc3[C@@H]21,·,0.0,107.9*,101.0*,57.1,2.8,-2.3
CN(CCC#N)CC(=O)Nc1ccccc1[N+](=O)[O-],0.2,·,·,·,·,·,·
CC(C)OC(=O)N(C)C[C@H]1OCc2cnnn2CCCC(=O)N([C@@H](C)CO)C[C@H]1C,-2.6,1.6,14.8,·,·,·,·
COCC(=O)N1CC[C@@H]2[C@H]1c1cc(-c3cccc(F)c3)ccc1N(C)[C@@H]2CO,·,2.7,102.7*,103.1*,33.9,7.1,10.6
O=C(C1CCCC1)N1CCCCN2[C@H](CO)[C@H](c3ccc(-c4cccc(F)c4)cc3)[C@@H]2C1,·,·,111.8*,113.2*,92.3,24.2,66.4*
Cc1cc(Cl)ccc1OCC(=O)Nc1ccc(Br)cc1C(=O)O,-2.5,·,·,·,·,·,·
O=C(O)C[C@H]1C[C@@H]2c3cc(NC(=O)Cc4ccncc4)ccc3O[C@@H]2[C@H](CO)O1,·,4.4,·,·,·,·,·
C[C@H](CO)N1C[C@H](C)[C@@H](CN(C)C(=O)C2CC2)Oc2ncc(-c3ccncc3)cc2C1=O,·,-0.6,17.7,·,·,·,·
C[C@@H]1CCCCO[C@@H](CN(C)C(=O)C2CCCCC2)[C@H](C)CN([C@H](C)CO)C(=O)c2cc(NC(=O)Nc3cccc4ccccc34)ccc2O1,-1.0,-1.1,?,109.5*,105.0*,-39.5,-21.9
C[C@H](CO)N1C[C@H](C)[C@@H](CN(C)S(=O)(=O)c2ccc(Cl)cc2)Oc2ccc(NC(=O)Nc3ccc4c(c3)OCO4)cc2C1=O,0.0,1.0,-25.6,·,·,·,·
C[C@@H]1CCCCO[C@@H](CN(C)C(=O)C2CCCCC2)[C@H](C)CN([C@H](C)CO)C(=O)c2cc(NC(=O)Nc3ccc(F)cc3)ccc2O1,2.8,-0.4,90.3,·,·,·,·
